# Measurements: ChEMBL document CHEMBL4732237, “Discovery of 4-alkoxy-2-aryl-6,7-dimethoxyquinolines as a new class of topoisomerase I inhibitors endowed with potent in vitro anticancer activity” (2021)
# System: UACC-257
# Experiment: Growth inhibition of human UACC-257 cells at 10 uM incubated for 48 hrs by sulforhodamine B assay relative to control
# Format: functional
# Conditions: read-out: GI
# Summary of the method: (§1)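 NCI one-dose screen across a 59-line panel. Cells were grown in RPMI 1640 with 5% FBS and 2 mM L-glutamine, plated and pre-incubated 24 h, then exposed to drug for 48 h at 37 °C, 5% CO2. Adherent cells were fixed with cold TCA (10% final), stained with 0.4% SRB in 1% acetic acid and read at 515 nm. Result is percent growth relative to no-drug control and time-zero cell count.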
row,Structure (SMILES),inhibition of growth at 10 µM [%]
1,COc1cc2nc(-c3ccc(C(F)(F)F)cc3)cc(OCCN3CCCCC3)c2cc1OC,13

# System: NCI-H522
# Experiment: Growth inhibition of human NCI-H522 cells at 10 uM incubated for 48 hrs by sulforhodamine B assay relative to control
# Format: functional
# Conditions: read-out: GI
# Summary of the method: (§2)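 NCI one-dose screen. Cells grown in RPMI 1640 with 5% FBS and 2 mM L-glutamine, plated and incubated 24 h at 37 °C, 5% CO2. DMSO-dissolved drug added, then 48 h further incubation. Adherent cells fixed with cold TCA, suspension cells fixed after settling. Stained with 0.4% SRB, absorbance read at 515 nm. Reported as percent growth relative to no-drug control and time-zero cell number.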
row,Structure (SMILES),inhibition of growth at 10 µM [%]
1,COc1cc2nc(-c3ccc(C(F)(F)F)cc3)cc(OCCN3CCCCC3)c2cc1OC,13

# System: MDA-MB-435
# Experiment: Growth inhibition of human MDA-MB-435 cells at 10 uM incubated for 48 hrs by sulforhodamine B assay relative to control
# Format: functional
# Conditions: read-out: GI
# Summary of the method: (§3)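 NCI-60 single-dose screen. Cells were grown in RPMI 1640 with 5% FBS and 2 mM L-glutamine and plated 24 h before drug addition. Compound was added at one concentration in DMSO-derived medium and incubated for 48 h at 37 °C in 5% CO2. Read-out was SRB protein stain at 515 nm. Result is percent growth versus the no-drug control and the time-zero cell count; values below 0 indicate lethality.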
row,Structure (SMILES),inhibition of growth at 10 µM [%]
1,COc1cc2nc(-c3ccc(C(F)(F)F)cc3)cc(OCCN3CCCCC3)c2cc1OC,13

# System: NCI-H460
# Experiment: Growth inhibition of human NCI-H460 cells at 10 uM incubated for 48 hrs by sulforhodamine B assay relative to control
# Format: functional
# Conditions: read-out: GI
# Summary of the method: as §2
row,Structure (SMILES),inhibition of growth at 10 µM [%]
1,COc1cc2nc(-c3ccc(C(F)(F)F)cc3)cc(OCCN3CCCCC3)c2cc1OC,13

# System: SW-620
# Experiment: Growth inhibition of human SW-620 cells at 10 uM incubated for 48 hrs by sulforhodamine B assay relative to control
# Format: functional
# Conditions: read-out: GI
# Summary of the method: as §1
row,Structure (SMILES),inhibition of growth at 10 µM [%]
1,COc1cc2nc(-c3ccc(C(F)(F)F)cc3)cc(OCCN3CCCCC3)c2cc1OC,13

# System: OVCAR-8
# Experiment: Growth inhibition of human OVCAR-8 cells at 10 uM incubated for 48 hrs by sulforhodamine B assay relative to control
# Format: functional
# Conditions: read-out: GI
# Summary of the method: as §2
row,Structure (SMILES),inhibition of growth at 10 µM [%]
1,COc1cc2nc(-c3ccc(C(F)(F)F)cc3)cc(OCCN3CCCCC3)c2cc1OC,13

# System: PC-3
# Experiment: Growth inhibition of human PC-3 cells at 10 uM incubated for 48 hrs by sulforhodamine B assay relative to control
# Format: functional
# Conditions: read-out: GI
# Summary of the method: as §2
row,Structure (SMILES),inhibition of growth at 10 µM [%]
1,COc1cc2nc(-c3ccc(C(F)(F)F)cc3)cc(OCCN3CCCCC3)c2cc1OC,13

# System: SR
# Experiment: Growth inhibition of human SR cells at 10 uM incubated for 48 hrs by sulforhodamine B assay relative to control
# Format: functional
# Conditions: read-out: GI
# Summary of the method: as §2
row,Structure (SMILES),inhibition of growth at 10 µM [%]
1,COc1cc2nc(-c3ccc(C(F)(F)F)cc3)cc(OCCN3CCCCC3)c2cc1OC,13

# System: KM12
# Experiment: Growth inhibition of human KM12 cells at 10 uM incubated for 48 hrs by sulforhodamine B assay relative to control
# Format: functional
# Conditions: read-out: GI
# Summary of the method: as §3
row,Structure (SMILES),inhibition of growth at 10 µM [%]
1,COc1cc2nc(-c3ccc(C(F)(F)F)cc3)cc(OCCN3CCCCC3)c2cc1OC,13

# System: OVCAR-4
# Experiment: Growth inhibition of human OVCAR-4 cells at 10 uM incubated for 48 hrs by sulforhodamine B assay relative to control
# Format: functional
# Conditions: read-out: GI
# Summary of the method: as §2
row,Structure (SMILES),inhibition of growth at 10 µM [%]
1,COc1cc2nc(-c3ccc(C(F)(F)F)cc3)cc(OCCN3CCCCC3)c2cc1OC,13

# System: T47D
# Experiment: Growth inhibition of human T47D cells at 10 uM incubated for 48 hrs by sulforhodamine B assay relative to control
# Format: functional
# Conditions: read-out: GI
# Summary of the method: as §1
row,Structure (SMILES),inhibition of growth at 10 µM [%]
1,COc1cc2nc(-c3ccc(C(F)(F)F)cc3)cc(OCCN3CCCCC3)c2cc1OC,13

# System: SK-MEL-5
# Experiment: Growth inhibition of human SK-MEL-5 cells at 10 uM incubated for 48 hrs by sulforhodamine B assay relative to control
# Format: functional
# Conditions: read-out: GI
# Summary of the method: as §2
row,Structure (SMILES),inhibition of growth at 10 µM [%]
1,COc1cc2nc(-c3ccc(C(F)(F)F)cc3)cc(OCCN3CCCCC3)c2cc1OC,13

# System: OVCAR-5
# Experiment: Growth inhibition of human OVCAR-5 cells at 10 uM incubated for 48 hrs by sulforhodamine B assay relative to control
# Format: functional
# Conditions: read-out: GI
# Summary of the method: as §2
row,Structure (SMILES),inhibition of growth at 10 µM [%]
1,COc1cc2nc(-c3ccc(C(F)(F)F)cc3)cc(OCCN3CCCCC3)c2cc1OC,13

# System: NCI-H23
# Experiment: Growth inhibition of human NCI-H23 cells at 10 uM incubated for 48 hrs by sulforhodamine B assay relative to control
# Format: functional
# Conditions: read-out: GI
# Summary of the method: as §2
row,Structure (SMILES),inhibition of growth at 10 µM [%]
1,COc1cc2nc(-c3ccc(C(F)(F)F)cc3)cc(OCCN3CCCCC3)c2cc1OC,13

# System: HOP-62
# Experiment: Growth inhibition of human HOP-62 cells at 10 uM incubated for 48 hrs by sulforhodamine B assay relative to control
# Format: functional
# Conditions: read-out: GI
# Summary of the method: as §3
row,Structure (SMILES),inhibition of growth at 10 µM [%]
1,COc1cc2nc(-c3ccc(C(F)(F)F)cc3)cc(OCCN3CCCCC3)c2cc1OC,13

# System: Malme-3M
# Experiment: Growth inhibition of human Malme-3M cells at 10 uM incubated for 48 hrs by sulforhodamine B assay relative to control
# Format: functional
# Conditions: read-out: GI
# Summary of the method: as §2
row,Structure (SMILES),inhibition of growth at 10 µM [%]
1,COc1cc2nc(-c3ccc(C(F)(F)F)cc3)cc(OCCN3CCCCC3)c2cc1OC,13

# System: SN12C
# Experiment: Growth inhibition of human SN12C cells at 10 uM incubated for 48 hrs by sulforhodamine B assay relative to control
# Format: functional
# Conditions: read-out: GI
# Summary of the method: as §2
row,Structure (SMILES),inhibition of growth at 10 µM [%]
1,COc1cc2nc(-c3ccc(C(F)(F)F)cc3)cc(OCCN3CCCCC3)c2cc1OC,13

# System: UACC-62
# Experiment: Growth inhibition of human UACC-62 cells at 10 uM incubated for 48 hrs by sulforhodamine B assay relative to control
# Format: functional
# Conditions: read-out: GI
# Summary of the method: as §1
row,Structure (SMILES),inhibition of growth at 10 µM [%]
1,COc1cc2nc(-c3ccc(C(F)(F)F)cc3)cc(OCCN3CCCCC3)c2cc1OC,13
